The source made the active and inactive calls. The rule behind the calls is not given here. Peptide text beside a SMILES is read from it.

In experiment [1] the test system is HIT-T15. Description: Cytoprotective activity in hamster HIT-T15 cells assessed as inhibition of serum starvation-induced cell death at 1 to 100 nM after 24 hrs by MTT assay relative to control. The format is functional, cell-based. The settings on record: Mesocricetus auratus. Put shortly:
(§1)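 Viability by MTT in HIT-T15 cells seeded at 5×10^3/well, serum-starved 24 h, then 24 h more in serum-free medium with peptide (1–100 nM). MTT 1 mg/mL ~1 h, DMSO solubilization, absorbance 570 nm. Expressed as percent of serum-free control. Mean ± SE, ≥3 experiments in quadruplicate.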

The test system of experiment [2] is HIT-T15. Description: Cytoprotective activity in hamster HIT-T15 cells assessed as inhibition of IFN-gamma/TNFalpha/IL1beta-induced cell death at 1 to 100 nM after 24 hrs by MTT assay relative to control. The format is functional, cell-based. The conditions noted are these: Mesocricetus auratus. The gist of the method: (§2)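 HIT-T15 cells (5×10^3/well) serum-starved 24 h, then 24 h serum-free with IFN-γ 100 ng/mL, TNF-α 200 ng/mL, IL-1β 10 ng/mL plus peptide (1–100 nM). MTT 1 mg/mL ~1 h, formazan dissolved in DMSO, A570. Reported as percent of cytokine control. Mean ± SE of ≥3 experiments in quadruplicate.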
On the technique in general: Tetrazolium dyes change colour on reduction, which living cells bring about.

Experiment [3] relates to Pancreatic islet. Description: Cytoprotective activity in human pancreatic islet cells assessed as inhibition of IFN-gamma/TNFalpha/IL1beta-induced cell death at 1 nM after 24 hrs by MTT assay relative to control. The format is functional. Put shortly:
(§3)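 Human donor islets (purity >70%, 25/well) serum-starved 24 h, then 24 h serum-free with peptide (1–100 nM), alone or with IFN-γ 100 ng/mL, TNF-α 200 ng/mL, IL-1β 10 ng/mL. MTT 1 mg/mL ~1 h, DMSO, A570. Percent of serum-free or cytokine control. ≥3 experiments in quadruplicate.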

Experiment [4] has as its system Pancreatic islet. Description: Cytoprotective activity in human pancreatic islet cells assessed as inhibition of IFN-gamma/TNFalpha/IL1beta-induced cell death at 100 nM after 24 hrs by MTT assay relative to control. It is filed as functional. Put shortly: as §3
The test system of experiment [5] is Pancreatic islet. Description: Cytoprotective activity in human pancreatic islet cells assessed as inhibition of serum starvation-induced cell death at 10 nM after 24 hrs by MTT assay relative to control. The format is functional. Put shortly:
as §3

For experiment [6], the system named is Pancreatic islet. Description: Cytoprotective activity in human pancreatic islet cells assessed as inhibition of serum starvation-induced cell death at 100 nM after 24 hrs by MTT assay relative to control. It is filed as functional. Put shortly:
as §3

For experiment [7], the system named is Pancreatic islet. Description: Cytoprotective activity in human pancreatic islet cells assessed as inhibition of serum starvation-induced cell death at 1 nM after 24 hrs by MTT assay relative to control. The format is functional. Put shortly: as §3
For experiment [8], the system named is Pancreatic islet. Description: Cytoprotective activity in human pancreatic islet cells assessed as inhibition of IFN-gamma/TNFalpha/IL1beta-induced cell death at 10 nM after 24 hrs by MTT assay relative to control. It is filed as functional. The gist of the method:
as §3

In experiment [9] the test system is HIT-T15. The experiment in a line: Antiapoptotic activity in hamster HIT-T15 cells assessed as reduction in IFN-gamma/TNFalpha/IL1beta-induced apoptosis at 10 nM after 24 hrs by Hoechst staining relative to control. It is filed as functional, cell-based. The settings on record: Mesocricetus auratus. The gist of the method: (§4)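 HIT-T15 cells serum-starved 24 h, then 24 h in serum-free medium with IFN-γ 100 ng/mL, TNF-α 200 ng/mL, IL-1β 10 ng/mL plus peptide. Cells pooled with floating cells, formaldehyde-fixed, ethanol-stored, stained with 10 μg/mL Hoechst 33258. Condensed/fragmented nuclei counted, 500 nuclei in duplicate, n = 3. Reported as percent apoptotic cells.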

The subject of experiment [10] is HIT-T15. The experiment in a line: Antiapoptotic activity in hamster HIT-T15 cells assessed as reduction in IFN-gamma/TNFalpha/IL1beta-induced apoptosis at 100 nM after 24 hrs by Hoechst staining relative to control. The format is functional, cell-based. The conditions noted are these: Mesocricetus auratus. The gist of the method:
as §4

The subject of experiment [11] is HIT-T15. The experiment in a line: Cytoprotective activity in hamster HIT-T15 cells assessed as inhibition of IFN-gamma/TNFalpha/IL1beta-induced cell death at 10 to 100 nM after 24 hrs by MTT assay relative to control. It is filed as functional, cell-based. The conditions noted are these: Mesocricetus auratus. Put shortly: as §2
The test system of experiment [12] is HIT-T15. Description: Cytoprotective activity in hamster HIT-T15 cells assessed as inhibition of serum starvation-induced cell death after 24 hrs by MTT assay relative to control. The format is functional, cell-based. The settings on record: Mesocricetus auratus. The gist of the method:
as §1

Experiment [13] deals with HIT-T15. The experiment in a line: Cytoprotective activity in hamster HIT-T15 cells assessed as inhibition of IFN-gamma/TNFalpha/IL1beta-induced cell death after 24 hrs by MTT assay relative to control. The conditions noted are these: Mesocricetus auratus. It is filed as functional, cell-based. Put shortly: as §2
Experiment [14] concerns EPC. Description: Cytoprotective activity in human EPC assessed as decrease in H2O2-induced ROS production after 2 hrs by DCF-DA flow cytometry assay. It is filed as functional. The gist of the method: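 Human EPCs from peripheral blood mononuclear cells, cultured 21 days on collagen I in EGM-2. ROS measured by flow cytometry using DCF-DA (0.5 μM final) after 2 h of treatment. H₂O₂ 150 μM as positive control.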

Experiment [15] concerns EPC. Description: Cytoprotective activity in human EPC assessed as decrease in H2O2-induced senescence associated beta-galactosidase positive cells at 10 uM after 24 hrs. The format is functional. The gist of the method:
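EPCs given test peptides (1 μM or 10 μM) with or without H₂O₂ for 24 h. Cells then fixed in 2% paraformaldehyde for 3 min and stained 24 h at 37 °C with X-gal solution. SA-β-gal-positive cells counted out of 100 at 20× by three investigators.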

Experiment [16] concerns the target Ras-related C3 botulinum toxin substrate 1 (Homo sapiens) (UniProt P63000). The experiment in a line: Inhibition of Rac1 activation.

With H-SPAHQRVQ-NH2, the outcome in experiment [1] and in experiment [2] was Active.
On to H-GSSFLSPEHQRVQQRKES-NH2, for which the result in experiment [1], in experiment [3], in experiment [2], in experiment [5], in [7] and in experiment [8] was Active. For the same molecule, the outcome in [4] and in experiment [6] was inactive.
As to `CC(C)[C@H](NC(=O)[C@H](CCCNC(=N)N)NC(=O)[C@H](CCC(N)=O)NC(=O)[C@H](Cc1cnc[nH]1)NC(=O)[C@H](CCC(=O)O)NC(=O)[C@H]1CCCN1C(=O)[C@@H](N)CO)C(=O)N[C@@H](CCC(N)=O)C(N)=O`, the result in [1] and in experiment [2] was inactive.
Turning to `CC(C)[C@H](NC(=O)[C@H](CCCNC(=N)N)NC(=O)[C@H](CCC(N)=O)NC(=O)[C@@H](Cc1cnc[nH]1)NC(=O)[C@H](CCC(=O)O)NC(=O)[C@@H]1CCCN1C(=O)[C@@H](N)CO)C(=O)N[C@@H](CCC(N)=O)C(N)=O`, the result in experiment [1] and in [2] was inactive.
Regarding `CC(C)[C@H](NC(=O)[C@H](CCCNC(=N)N)NC(=O)[C@H](CCC(N)=O)NC(=O)[C@H](Cc1cnc[nH]1)NC(=O)[C@@H](CCC(=O)O)NC(=O)[C@@H]1CCCN1C(=O)[C@@H](N)CO)C(=O)N[C@@H](CCC(N)=O)C(N)=O`, the outcome in experiment [1] and in experiment [2] was inactive.
On to `N=C(N)NCCC[C@H](NC(=O)[C@H](CCC(N)=O)NC(=O)[C@@H](N)Cc1cnc[nH]1)C(N)=O` (H-His-Gln-Arg-NH2), for which, in experiment [2], the outcome was inactive.
As for `CC(C)[C@H](NC(=O)[C@H](CCCNC(=N)N)NC(=O)[C@H](CCC(N)=O)NC(=O)[C@H](Cc1cnc[nH]1)NC(=O)[C@H](CCC(=O)O)NC(=O)[C@@H]1CCCN1C(=O)[C@@H](N)CO)C(=O)N[C@H](CCC(N)=O)C(N)=O`, the outcome in experiment [1] and in [2] was inactive.
With H-ESKKPPAKLQPR-OH, the outcome in [1], in experiment [3], in experiment [4], in [2], in experiment [5] and in experiment [6] was inactive. Moreover, the result in [7] and in experiment [8] was inactive.
On to H-EHQRVQ-NH2, for which the result in [9], in [2] and in experiment [10] was Active.
For H-SPEHQRVA-NH2, the result in [1] and in experiment [2] was Active.
`CC(C)[C@@H](NC(=O)[C@H](N)CCC(N)=O)C(=O)N[C@H](CCCNC(=N)N)C(=O)N[C@H](CCC(N)=O)C(=O)N[C@H](Cc1cnc[nH]1)C(=O)N[C@H](CCC(=O)O)C(=O)N1CCC[C@@H]1C(=O)N[C@H](CO)C(N)=O`: the outcome in experiment [1] and in [2] was inactive.
As for `CC(C)[C@@H](NC(=O)[C@@H](CCCNC(=N)N)NC(=O)[C@@H](CCC(N)=O)NC(=O)[C@@H](Cc1cnc[nH]1)NC(=O)[C@@H](CCC(=O)O)NC(=O)[C@H]1CCCN1C(=O)[C@H](N)CO)C(=O)N[C@H](CCC(N)=O)C(N)=O`, the result in experiment [1] and in [2] was inactive.
On to `N=C(N)NCCC[C@H](NC(=O)[C@H](CCC(N)=O)NC(=O)[C@H](Cc1cnc[nH]1)NC(=O)[C@@H](N)CCC(=O)O)C(N)=O` (H-EHQR-NH2), for which the result in experiment [2] was inactive.
As to H-SPEHQAVQ-NH2, the result in experiment [1] and in [2] was inactive.
For `CC(C)[C@H](NC(=O)[C@H](CCCNC(=N)N)NC(=O)[C@H](CCC(N)=O)NC(=O)[C@@H](N)Cc1cnc[nH]1)C(N)=O` (H-HQRV-NH2), the result in [11] was Active.
As to `CC(C)[C@H](NC(=O)[C@@H](CCCNC(=N)N)NC(=O)[C@H](CCC(N)=O)NC(=O)[C@H](Cc1cnc[nH]1)NC(=O)[C@H](CCC(=O)O)NC(=O)[C@@H]1CCCN1C(=O)[C@@H](N)CO)C(=O)N[C@@H](CCC(N)=O)C(N)=O`, the outcome in experiment [1] and in experiment [2] was inactive.
As for H-APEHQRVQ-NH2, the result in [1] and in experiment [2] was Active.
For H-GSSFLSPEHQRVQQ-NH2, the result in [1], in experiment [4], in [2], in experiment [5] and in experiment [6] was Active. For the same molecule, the result in [3] and in [8] was inactive.
Regarding `CC(C)[C@H](NC(=O)[C@H](CCCNC(=N)N)NC(=O)[C@H](CCC(N)=O)NC(=O)[C@H](Cc1cnc[nH]1)NC(=O)[C@H](CCC(=O)O)NC(=O)[C@@H]1CCCN1C(=O)[C@H](N)CO)C(=O)N[C@@H](CCC(N)=O)C(N)=O`, the outcome in experiment [1] and in experiment [2] was inactive.
For H-SAEHQRVQ-NH2, the outcome in experiment [1] and in experiment [2] was Active.
With `CC(C)[C@H](NC(=O)[C@H](CCCNC(=N)N)NC(=O)[C@@H](CCC(N)=O)NC(=O)[C@H](Cc1cnc[nH]1)NC(=O)[C@H](CCC(=O)O)NC(=O)[C@@H]1CCCN1C(=O)[C@@H](N)CO)C(=O)N[C@@H](CCC(N)=O)C(N)=O`, the result in experiment [1] and in [2] was inactive.
As for H-SPEHARVQ-NH2, the outcome in experiment [1] and in experiment [2] was inactive.
With H-SPEHQRAQ-NH2, the outcome in experiment [1] and in [2] was Active.
As for H-GSSFL-NH2, the result in experiment [1], in experiment [3], in [4], in experiment [2], in experiment [5] and in experiment [6] was inactive. Also, the outcome in experiment [7] and in experiment [8] was inactive.
Take `CC(C)[C@@H]1NC(=O)[C@H](CCCNC(=N)N)NC(=O)[C@H](CCC(N)=O)NC(=O)[C@H](Cc2cnc[nH]2)NC(=O)[C@H](CCC(=O)O)NC(=O)[C@@H]2CCCN2C(=O)[C@H](CO)NC(=O)[C@H](CCC(N)=O)NC1=O` (cyclo(EHQRVQSP)): the Activity result in experiment [12] and in experiment [13] was “Dose-dependent effect” throughout. Further, the outcome in experiment [14] and in experiment [15] was Active. Further, the inhibition entry in experiment [16] was “Active”.
For the molecule H-SPEAQRVQ-NH2, the result in experiment [1] and in experiment [2] was Active.
Consider `CC(C)[C@@H](NC(=O)[C@H](CCCNC(=N)N)NC(=O)[C@H](CCC(N)=O)NC(=O)[C@H](Cc1cnc[nH]1)NC(=O)[C@H](CCC(=O)O)NC(=O)[C@@H]1CCCN1C(=O)[C@@H](N)CO)C(=O)N[C@@H](CCC(N)=O)C(N)=O`, for which the result in experiment [1] and in experiment [2] was inactive.
